Measured values published in publication PMC8387982 (ACS Omega, 2021).

Assays:
human erythrocytes = assay: Hemolytic assay; type: cell-based; conditions: concentration causing 10% hemolysis of erythrocytes; 1 h, 37 °C
[1] = Circular dichroism, α-helical content; type: physicochemical
In short: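 CD spectra recorded at 25 °C in a 1.0 mm quartz cell over 190–260 nm (50 nm/min, 1 nm bandwidth, 1 s response). Test compound at 50 μM final in deionized water or 50% TFE. Observed ellipticity corrected for buffer and converted to mean residue ellipticity using peptide concentration, path length and residue number.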

[2] = system: human glomerular mesangial cell (GMC) line; assay: MTT cytotoxicity assay; type: cell-based; conditions: read-out: IC50 for GMC, 12 h, peptides 1-256 μM
In short: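 MTT assay: human GMC cells seeded at 1.0×10^4 cells/well and exposed to test compound (1–256 μM) for 12 h at 37 °C, 5% CO2. Then 0.5 mg/mL MTT added for 4 h at 37 °C; formazan dissolved in DMSO and read at 570 nm. At least three independent experiments, each with three technical replicates.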

[3] = system: bacteria (S. aureus, B. subtilis, E. coli, P. aeruginosa, K. pneumoniae); assay: Geometric mean of the peptide MICs; type: cell-based; conditions: over the five bacterial strains
In short: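 Broth microdilution: single colony grown in MHB at 37 °C for 16–24 h. Log-phase culture diluted to 1×10^6 CFU/mL and mixed with equal volumes of serially diluted test compound. […] At least three independent experiments, each with three technical replicates. Geometric mean of MICs across strains computed.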

P. aeruginosa ATCC 27853 = assay: Checkerboard FIC with conventional antibiotics; type: cell-based, Pseudomonas aeruginosa; conditions: in combination with rifampicin
In short: (§1)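 Checkerboard assay: test compound and antibiotic mixed at 2× their MICs, then 2-fold serial dilutions made in MHB. Equal volume of bacteria (1×10^6 CFU/mL) added and incubated 18–24 h at 37 °C. Growth read as in the MIC assay. FIC = (MIC peptide in combination/MIC peptide alone) + (MIC antibiotic in combination/MIC antibiotic alone). Interpretation: ≤0.5 synergy; 0.5–1 additive; 1.0–<4.0 indifference; ≥4 antagonism.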

[4] = system: K. pneumoniae ATCC 700603; assay: Checkerboard FIC with conventional antibiotics; type: cell-based, Klebsiella pneumoniae
In short: as §1

E. coli ATCC 25922 = assay: Checkerboard FIC with conventional antibiotics; type: cell-based, Escherichia coli
In short: as §1

Row | Substance | MHC (minimum hemolytic concentration) (human erythrocytes) [µM] | α-helix in 50% TFE ([1]; CD, 50 μM peptide, 50% TFE, 25 °C) [%] | α-helix in water ([1]; CD, 50 μM peptide, deionized water, 25 °C) [%] | α-helical structure in water (CD) ([1]; water environment, result in words) | IC50 [2] [µM] | GM (geometric mean of the peptide MICs) [3] [µM] | FIC (P. aeruginosa ATCC 27853) | FIC ([4]; in combination with gentamicin) | FIC ([4]; in combination with rifampicin) | FIC (E. coli ATCC 25922; in combination with gentamicin) | FIC (E. coli ATCC 25922; in combination with rifampicin)
1 | H-GLLKRIKTLL-NH2 [Anoplin] | >256 | 82.64 | 14.03 | did not show a α-helical structure | > 256 | 48.50 | – | – | – | – | –
2 | polymyxin B | – | – | – | – | – | – | 0.3125 | 0.5 | 0.3125 | 0.3125 | 0.125
